Measurements: PubChem BioAssay AID488843 (Broad Institute, 2010)
Activity calls are given as the source filed them.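 Rule for the calls: active = compound whose fitted half-maximal VEGF mRNA rise lies within ten times its top tested dose; inconclusive = flat response of 30 to 70% or a poor curve fit; inactive = the rest, including reverse-direction effects.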

System: U2OS VEGF mRNA induction, RT-PCR
Assay: HIF target gene expression activators – cell-based, U2OS, RT-PCR, dry powder, dose response (AID 488843)
Details: not given
Summary of the method: (§1)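 Assay system: U2OS osteosarcoma cells, VEGF-A transcript | Buffer or medium: DMEM without phenol red plus 10% FBS | Dosing: Pinned compound dose series | Timing: 24 h pre-dosing growth, then 24 h exposure at 37 °C | Measured by: Multiplex TaqMan RT-qPCR, VEGF-A FAM, beta-actin VIC | Controls: DMSO wells as negative reference | Repeats: Duplicate wells per dose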
Work on `Cc1ccc(NC(=O)c2cc(-c3ccccc3)on2)cn1` yielded an AC50 of 38 µM. With `O=C(NCC1CC1)c1cc(-c2ccccc2)on1` the AC50 was 14.4 µM. Work on `c1ccc(-c2nnc(-c3ccccn3)nc2N2CCC(N3CCOCC3)CC2)cc1` yielded an AC50 of 8.46 µM. Molecule `O=C(NCCCn1ccnc1)c1cc(-c2ccccc2)on1` has an AC50 of 16 µM. For `CC(C)(C)CCNc1nc(-c2ccccn2)nnc1-c1ccccc1`, the AC50 was 3.58 µM. `O=C(NCCCO)c1cc(-c2ccccc2)on1` showed an AC50 of 22.3 µM. In the case of `c1ccc(-c2nnc(-c3ccccn3)nc2NCCCN2CCOCC2)cc1`, the AC50 is reported as 9.7 µM. In the case of `Cc1cccc(Nc2nc(-c3ccccn3)nnc2-c2ccccc2)n1`, the AC50 is reported as 12.9 µM. In the case of `O=C(Nc1ccc2ccccc2n1)c1cc(-c2ccccc2)on1`, the AC50 is reported as 7.99 µM. For `c1ccc(-c2nnc(-c3ccccn3)nc2NCCN2CCOCC2)cc1`, the AC50 was 8.52 µM. With `Cc1ccc(Nc2nc(-c3ccccn3)nnc2-c2ccccc2)cn1` the AC50 was 8.83 µM. Molecule `C=CCNc1nc(-c2ccccn2)nnc1-c1ccccc1` has an AC50 of 7 µM. `c1ccc(-c2csc(Nc3nc(-c4ccccn4)nnc3-c3ccccc3)n2)cc1` gave an AC50 of 2.69 µM. In the case of `c1ccc(-c2cnc(Nc3nc(-c4ccccn4)nnc3-c3ccccc3)s2)cc1`, the AC50 is reported as 4.96 µM. `OCC1CCN(c2nc(-c3ccccn3)nnc2-c2ccccc2)CC1` showed an AC50 of 11.1 µM. In the case of `Cc1cccc(CNc2nc(-c3ccccn3)nnc2-c2ccccc2)c1`, the AC50 is reported as 3.83 µM. In the case of `Cn1c(-c2ccccc2)cnc1Nc1nc(-c2ccccn2)nnc1-c1ccccc1`, the AC50 is reported as 5.34 µM. `O=C(NCCCCO)c1cc(-c2ccccc2)on1` showed an AC50 of 8.59 µM. Work on `CN(C)c1nc(-c2ccccn2)nnc1-c1ccccc1` yielded an AC50 of 6.38 µM. `c1ccc(-c2nnc(-c3ccccn3)nc2NCC2CCCCC2)cc1` showed an AC50 of 3.04 µM. In the case of `CN1CCN(c2nc(-c3ccccn3)nnc2-c2ccccc2)CC1`, the AC50 is reported as 8.76 µM. With `O=C(NCCN1CCOCC1)c1cc(-c2ccccc2)on1` the AC50 was 19.6 µM. In the case of `Cc1ccccc1CNc1nc(-c2ccccn2)nnc1-c1ccccc1`, the AC50 is reported as 5.64 µM. `CCCCNC(=O)c1cc(-c2ccccc2)on1` showed an AC50 of 12.4 µM. In the case of `O=C(NCCCN1CCOCC1)c1cc(-c2ccccc2)on1`, the AC50 is reported as 30.7 µM. In the case of `c1ccc(-c2nnc(-c3ccccn3)nc2Nc2nc3ccccc3s2)cc1`, the AC50 is reported as 1.71 µM. `c1ccc(-c2nnc(-c3ccccn3)nc2N2CCN(c3ccncc3)CC2)cc1` showed an AC50 of 7.31 µM. Molecule `c1ccc(-c2nnc(Nc3nc(-c4ccccn4)nnc3-c3ccccc3)s2)cc1` has an AC50 of 2.81 µM. In the case of `OCCCNc1nc(-c2ccccn2)nnc1-c1ccccc1`, the AC50 is reported as 10.7 µM. Work on `c1ccc(CNc2nc(-c3ccccn3)nnc2-c2ccccc2)cc1` yielded an AC50 of 7.55 µM. Molecule `c1ccc(-c2nnc(-c3ccccn3)nc2NCC2CC2)cc1` has an AC50 of 8.4 µM. For `c1ccc(-c2nnc(-c3ccccn3)nc2Nc2cnc3ccccc3n2)cc1`, the AC50 was 4.81 µM. In the case of `Cc1ccc(CNc2nc(-c3ccccn3)nnc2-c2ccccc2)cc1`, the AC50 is reported as 3.46 µM.

System: not listed separately
Assay: as above
Details: U2OS VEGF mRNA induction, RT-PCR; at 38 µM (top of the series)
Summary of the method: as §1
In the case of `O=C(NCCN1CCCCC1)c1cc(-c2ccccc2)on1`, the activation (VEGF mRNA increase) is reported as 14.3% (inactive). In the case of `O=C(c1cc(-c2ccccc2)on1)N1CCC(CO)CC1`, the activation (VEGF mRNA increase) is reported as 14.4% (inactive). For `Cc1ccc(CNC(=O)c2cc(-c3ccccc3)on2)cc1`, the activation (VEGF mRNA increase) was -3.43% (inactive). For `O=C(c1cc(-c2ccccc2)on1)N1CCc2cccnc21`, the activation (VEGF mRNA increase) was 5.19% (inactive). With `CC(C)(C)CCNC(=O)c1cc(-c2ccccc2)on1` the activation (VEGF mRNA increase) was 13.5% (inactive). With `O=C(c1cc(-c2ccccc2)on1)N1CCC(N2CCCC2)CC1` the activation (VEGF mRNA increase) was 9.95% (inactive). In the case of `O=C(Nc1ncc(-c2ccccc2)o1)c1cc(-c2ccccc2)on1`, the activation (VEGF mRNA increase) is reported as 1.3% (inactive). In the case of `O=C(NCc1ccccc1)c1cc(-c2ccccc2)on1`, the activation (VEGF mRNA increase) is reported as 12.2% (inactive). For `O=C(Nc1nnc(-c2ccccc2)s1)c1cc(-c2ccccc2)on1`, the activation (VEGF mRNA increase) was 3.52% (inactive). With `O=C(Nc1cnc2ccccc2c1)c1cc(-c2ccccc2)on1` the activation (VEGF mRNA increase) was 3.98% (inactive). In the case of `Cc1ccccc1CNC(=O)c1cc(-c2ccccc2)on1`, the activation (VEGF mRNA increase) is reported as 22.6% (inactive). In the case of `O=C(NCC1CCCCC1)c1cc(-c2ccccc2)on1`, the activation (VEGF mRNA increase) is reported as -2.06% (inactive). In the case of `CN(C)CCNC(=O)c1cc(-c2ccccc2)on1`, the activation (VEGF mRNA increase) is reported as 4% (inactive). With `O=C(Nc1nc(-c2ccccc2)cs1)c1cc(-c2ccccc2)on1` the activation (VEGF mRNA increase) was 3.91% (inactive). With `O=C(NC1CCc2ccccc2C1)c1cc(-c2ccccc2)on1` (centres undefined) the activation (VEGF mRNA increase) was 14.2% (inactive). With `O=C(c1cc(-c2ccccc2)on1)N1CCC(N2CCOCC2)CC1` the activation (VEGF mRNA increase) was 13% (inactive). For `Cc1cccc(CNC(=O)c2cc(-c3ccccc3)on2)c1`, the activation (VEGF mRNA increase) was 11.8% (inactive). For `CN1CCN(C(=O)c2cc(-c3ccccc3)on2)CC1`, the activation (VEGF mRNA increase) was -1.09% (inactive). For `Cn1c(NC(=O)c2cc(-c3ccccc3)on2)nc2ccccc21`, the activation (VEGF mRNA increase) was 2.87% (inactive). With `O=C(Nc1cn2ccccc2n1)c1cc(-c2ccccc2)on1` the activation (VEGF mRNA increase) was 20.3% (inactive). In the case of `Cc1cccc(NC(=O)c2cc(-c3ccccc3)on2)n1`, the activation (VEGF mRNA increase) is reported as -4.09% (inactive). In the case of `O=C(c1cc(-c2ccccc2)on1)N1CCN(c2ccncc2)CC1`, the activation (VEGF mRNA increase) is reported as 34.7% (inactive). With `O=C(NC1Cc2ccccc2C1)c1cc(-c2ccccc2)on1` the activation (VEGF mRNA increase) was -0.187% (inactive). In the case of `Cn1c(-c2ccccc2)cnc1NC(=O)c1cc(-c2ccccc2)on1`, the activation (VEGF mRNA increase) is reported as -1.36% (inactive). In the case of `O=C(Nc1nc2ccccc2s1)c1cc(-c2ccccc2)on1`, the activation (VEGF mRNA increase) is reported as 4.08% (inactive). With `O=C(Nc1ncc2ccccc2n1)c1cc(-c2ccccc2)on1` the activation (VEGF mRNA increase) was 17.1% (inactive).
